Experiments:
[1] = Solubility in water at pH 5.0; type: physicochemical
Outline: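 Not measured directly. Intrinsic solubility S0 comes from equilibrium solubility in pH 7.4 phosphate buffer (2–4 days, UV read-out). Solubility at pH 5 is then calculated as S = S0(1 + 10^(pKa1−pH) + 10^(pH−pKa2)), using the imidazole and sulfonamide pKa values.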

Carbonic anhydrase = Carbonic anhydrase (Bos taurus, UniProt P00921+Q95323+P18915+Q3SZX4); test: Bovine erythrocyte carbonic anhydrase inhibitory activity of the compound.
[2] = Compound was evaluated for partition coefficient at pH 7.4 (CHCl3/buffer); settings: octanol/water
[3] = Intrinsic solubility of the compound; type: ADME; settings: read-out: S
Outline: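 Compound equilibrated 2–4 days in pH 7.4 phosphate buffer in sealed rotating tubes, amount tripled if all dissolved. pH and concentration then measured: solution filtered (0.2 μm), diluted, concentration read by UV spectrum. Intrinsic solubility S0 derived from S = S0(1 + 10^(pKa1−pH) + 10^(pH−pKa2)).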

[4] = (§1) Partition coefficient at pH 7.4 between chloroform and water as a measure of lipid solubility.
[5] = as §1; type: ADME; settings: read-out: pKa1
Outline: (§2)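 Drug dissolved in 0.05 M phosphate buffer, pH 7.4, and shaken with an equal volume of chloroform to equilibrium. Aqueous drug concentration found from carbonic anhydrase inhibitory activity of aqueous samples against a standard curve. Organic concentration obtained by difference. Reported as organic/aqueous concentration ratio.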

Oryctolagus cuniculus = test: Compound was evaluated for decrease in intraocular pressure (IOP) (mmHg) at 1 hour postdosing to New Zealand white rabbits with 2% solubility; type: functional, Eye
Outline: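 New Zealand white rabbits, at least six per test, 2–10 experiments. Eyes given one drop of topical anesthetic (proparacaine) before tonometer IOP readings, taken before dosing and at 1 h intervals after. Drug at 2% in 0.5% hydroxyethylcellulose, 50 μL to one eye, vehicle to the other. Value is treated-eye minus control-eye IOP at 1 h, mean.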

[6] = Partition coefficient of the compound at pH 7.4 between chloroform and water as a measure of lipid solubility.; type: ADME; settings: read-out: pKa2; outline: as §2

`Cl.NS(=O)(=O)Oc1ccc(-n2ccnc2)cc1` gave a solubility [1] of 1000 µg/mL, an IC50 (Carbonic anhydrase) of 120 nM and a Partition coefficient [2] of 0.16. It also gave a solubility [3] of 230 µg/mL, a pKa [4] of 8 and a pKa [5] of 5.54. For the same compound, the IOP (Oryctolagus cuniculus) was 1.3 mmHg.

Work on `Cl.NS(=O)(=O)OCCCOc1ccc(-n2ccnc2)cc1` yielded a pKa [6] of 9.22, a solubility [1] of 1600 µg/mL and an IC50 (Carbonic anhydrase) of 250 nM. For the same compound, the Partition coefficient [2] was 5.5, the solubility [3] was 120 µg/mL and the pKa [5] was 6.09. It also gave an IOP (Oryctolagus cuniculus) of 0 mmHg.

With `Cc1cn(-c2cccc(OS(N)(=O)=O)c2)cn1.Cl` the solubility [1] was 6300 µg/mL, the IC50 (Carbonic anhydrase) was 94 nM and the Partition coefficient [2] was 0.73. For the same compound, the solubility [3] was 470 µg/mL, the pKa [4] was 8.08 and the pKa [5] was 6.09.

In the case of `Cc1cn(-c2cccc(OCCOS(N)(=O)=O)c2)cn1.Cl`, the solubility [1] is reported as 4900 µg/mL, the IC50 (Carbonic anhydrase) is reported as 210 nM and the Partition coefficient [2] is reported as 4.6. The solubility [3] was 220 µg/mL, the pKa [4] was 8.96 and the pKa [5] was 6.34.

In the case of `Cc1nccn1-c1cccc(OS(N)(=O)=O)c1.Cl`, the solubility [1] is reported as 100000 µg/mL, the IC50 (Carbonic anhydrase) is reported as 50 nM and the Partition coefficient [2] is reported as 0.18. The solubility [3] was 3300 µg/mL, the pKa [4] was 7.99 and the pKa [5] was 6.47. For the same compound, the IOP (Oryctolagus cuniculus) was 0 mmHg.

In the case of `Cl.NS(=O)(=O)OCCOc1cccc(-n2ccnc2)c1`, the solubility [1] is reported as 1500 µg/mL, the IC50 (Carbonic anhydrase) is reported as 69 nM and the Partition coefficient [2] is reported as 2.2. The solubility [3] was 250 µg/mL, the pKa [4] was 8.91 and the pKa [5] was 5.71. The IOP (Oryctolagus cuniculus) was 2.3 mmHg.

`CC(=O)Nc1nnc(S(N)(=O)=O)s1.Cl` showed a solubility [1] of less than 710 µg/mL and an IOP (Oryctolagus cuniculus) of 0 mmHg.

`Cl.NS(=O)(=O)Oc1cccc(-n2ccnc2)c1` showed a solubility [1] of 38000 µg/mL, an IC50 (Carbonic anhydrase) of 42 nM and a Partition coefficient [2] of 0.28. The solubility [3] was 11000 µg/mL, the pKa [4] was 9.05 and the pKa [5] was 5.4. The IOP (Oryctolagus cuniculus) was 1.5 mmHg.

For `Cc1nccn1-c1cccc(OCCOS(N)(=O)=O)c1.Cl`, the pKa [6] was 8.99, the solubility [1] was 114000 µg/mL and the IC50 (Carbonic anhydrase) was 77 nM. For the same compound, the Partition coefficient [2] was 1.1, the solubility [3] was 1400 µg/mL and the pKa [5] was 6.9. The IOP (Oryctolagus cuniculus) was 1.7 mmHg.

`Cl.NS(=O)(=O)OCCOc1ccc(-n2ccnc2)cc1` showed a solubility [1] of 7400 µg/mL, an IC50 (Carbonic anhydrase) of 23 nM and a Partition coefficient [2] of 1.5. The solubility [3] was 700 µg/mL, the pKa [4] was 9.05 and the pKa [5] was 5.98. It also gave an IOP (Oryctolagus cuniculus) of 2.5 mmHg.
